Screens from PubChem.
CaV13 ICDI inh: Primary screen for inhibitors of IQ motif and Ca2+-dependent inactivation inhibitor domain binding in CACNA1D, Förster resonance energy transfer in living cells, …; HEK cells, CFP/YFP FRET ICDI-IQ, plate reader, 10 min; percent FRET-ratio fall versus neutral wells; inhibition, % at 12.3 µM; 0.098% of 340,000 active; AID 743397;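 active = mean replicate inhibition of at least 30% and at least 1% of replicates passing that level; inconclusive = only one of the two criteria is met; inactive = neither criterion is met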;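 also: 0% = median of the neutral control wells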
LGR2 antag: inhibitors of bursicon-induced Drosophila LGR2 receptor cAMP signaling. HEK293 LGR2, CRE-luciferase, bursicon-stimulated, 4 h. inhibition, % at 9.99 µM. 0.35% of 380,000 active. AID 720647;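 active = drop in luminescence signal, shown as inhibition above about 50% in the replicate tests, limit read from the data, passing the limit was not always enough; inconclusive = probably only some replicates passing the limit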;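 also: agonist challenge used bursicon conditioned medium at about half maximal strength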
TWEAK-Fn14 inh: TWEAK-Fn14 signaling inhibition | inhibition, % at 10 µM | 2% of 360,000 active | TWEAK-stimulated Fn14 reporter cells, luciferase luminescence, 8 h; in the data active = inhibition above about 50%
Xi reactivation: activators of X-chromosome reactivation in mouse fibroblasts; 0.055% of 360,000 active; activation, % at 7.58 µM; XiGFP mouse fibroblasts, % GFP-positive cells imaging, 3 d; cells co-treated with 5-aza-dC sensitizer; scaled so ellipticine positive control = 100%;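 active = mean normalized replicate activation at least 10% and every replicate at or above 10%; inconclusive = only one of the two criteria met; inactive = mean below 10% and not all replicates reach 10%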;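 also: 0% = median of on-plate neutral control wells and 100% = ellipticine 6 µM median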
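Material: XiGFP fibroblasts, SV40-immortalized; Buffer or medium: DMEM containing 5-aza-dC; Compound dosing: single point; Times: 3 days compound exposure.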
TROY NFkB inh: TROY signaling inhibition. Q293 LMP1-TROYcd NF-kB luciferase reporter, 4 h. inhibition, % at 10 µM. 0.98% of 360,000 active. AID 1347056;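 active = compounds whose plate-normalised and pattern-corrected inhibition of the luciferase reporter signal at the single screening dose is 50% or more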
Active calls of the source: *; ? = inconclusive; · = no result shown. Compounds with a hit are over-represented: about 2% of the library has one in this group of screens.

SMILES	CaV13 ICDI inh	LGR2 antag	TWEAK-Fn14 inh	Xi reactivation	TROY NFkB inh
O=C1C(Br)=C(c2ccccc2)C(c2ccccc2)=C1c1ccccc1	·	·	57*	·	-4
CC(C)Nc1ncnc2c1cnn2-c1ccc(Cl)cc1	-7	?	74*	0	64*
CN1C(=O)c2cc(NC(=O)C3CCCCC3)ccc2OC[C@@H]2O[C@@H](CC(=O)NCc3ccccc3F)CC[C@@H]21	·	-18	·	0	·
COc1cccc(NC(=O)Nc2nccc(C)n2)c1	-3	31	62*	0	26
CC1=NOC(=O)/C1=C\c1ccc(-c2cccc(Cl)c2)o1	·	·	67*	·	57*
COc1ccc(C(C(=O)NC2CCCCC2)N(C(=O)CCl)c2ccc(C)cc2)cc1 (configuration not stated)	-4	·	57*	3	-2
N/C(=N\OC(=O)/C=C/c1ccc(Br)cc1)c1ccccn1	-3	?	66*	0	52*
CCC(C)(C(=O)NC1CCCC1)N(Cc1ccco1)C(=O)c1ccc2c(c1)OCO2 (configuration not stated)	-5	·	-34	·	10
N#CCCN(C(=O)Nc1ccc(Cl)cc1)c1ccccc1	0	-5	86*	·	-19
C[C@@H]1CCCCO[C@@H](CN(C)C(=O)Nc2ccc(F)cc2)[C@@H](C)CN([C@@H](C)CO)C(=O)c2cc(NC(=O)NC3CCCCC3)ccc2O1	·	1	·	-1	·
Cc1ccc2nc3sc(C(=O)Nc4c(C)[nH]c(=O)[nH]c4=O)c(N)c3cc2c1	-9	-7	53*	·	8
O=S(=O)(Nc1ccccc1)c1cccc2nsnc12	-2	2	15	0	7
C=CCn1c(C)cc(C(=O)Cn2nc(C(=O)O)c3ccccc3c2=O)c1C	-5	-27	55*	0	35
Cn1ncc2c(O/N=C(\N)c3ccc(C(C)(C)C)cc3)ncnc21	·	·	100*	·	32
CN(C)c1ccc(C(=O)n2nnc3ccccc32)cc1	-5	·	94*	·	7
COC(=O)c1cc(OC)c(OC)cc1N=CC1=C(O)CC(C)(C)CC1=O	0	-20	56*	·	-9
C=CCC[C@@H](Cc1ccc(F)cc1)C(=O)OC[C@H](Cc1c[nH]c2ccccc12)NC(=O)[C@H](CC=C)CC(=O)N(CCO)Cc1ccccc1	-3	35	60*	0	17
O=C(Nc1ccccc1F)N1C[C@H]2[C@@H](c3ccccc31)[C@@H](CO)N2C(=O)C1CCCCC1	·	-8	·	0	·
O=C(Nc1nc(-c2ccccc2)cs1)c1ccc2c(=O)n3c(nc2c1)CCCCC3	-4	14	106*	0	71*
C[C@H](CO)N1C[C@H](C)[C@@H](CN(C)CC2CC2)Oc2ccc(NC(=O)Nc3ccc(F)cc3)cc2CC1=O	·	0	·	-1	·
CC(=O)Nc1ccc2c(c1)CC(=O)N(C)C[C@H](C)[C@H](CN(C)C(C)=O)O2	·	·	·	0	·
c1ccc(CN2CCN(c3ncnc4c3[nH]c3ccccc34)CC2)cc1	-5	·	97*	·	67*
O=C(Nc1ccc(OCc2ccccc2)cc1)Nc1ccccc1C(=O)NCCCN1CCOCC1	-4	-25	89*	0	-28
COc1cc(OC)c(NC(=O)c2ccccc2F)cc1Cl	-19	-31	-11	0	-43
COc1cc(SC)ccc1C(=O)Nc1ccon1	-4	·	-7	·	-43
SMILES	CaV13 ICDI inh	LGR2 antag	TWEAK-Fn14 inh	Xi reactivation	TROY NFkB inh
COc1cccc(C(=O)Oc2c(Br)cc(Br)cc2/C=N/NC(=O)c2cc(C)[nH]n2)c1	-8	21	52*	0	28
CCC(=O)Nc1cccc(NC(=O)c2cc3ccccc3o2)c1	·	-70	-3	·	-56
C[C@@H]1CN([C@@H](C)CO)C(=O)c2cc(-c3ccc(F)cc3)cnc2O[C@H]1CN(C)CC1CCCCC1	·	-9	·	-1	·
COc1cccc(OC)c1C(=O)Nc1ccc2c(c1)OCCO2	-6	·	8	·	-6
COc1cc(NC(=O)c2cccs2)c(C(=O)OCC(=O)c2cc(C)n(-c3ccccc3)c2C)cc1OC	-6	60*	15	1	-32
CC(=O)c1c(C)[nH]c(C(=O)COC(=O)CCCOc2ccccc2)c1C	4	3	11	0	-13
CN1c2ccccc2C(C)(C)C12C=Nc1c(cc(N3CCOCC3)c3ccccc13)O2 (configuration not stated)	-5	·	24	·	31
O=c1oc2cc(O)c(Cl)cc2c2ccccc12	-24	-5	5	0	-4
Cc1sc2ncnc(N3CCN(S(=O)(=O)c4ccc(C(C)(C)C)cc4)CC3)c2c1C	-17	8	39	1	24
O=C(Nc1ccncc1)Nc1cccc(C(F)(F)F)c1	-6	5	20	0	10
CNc1ccccc1C(C)(C)c1cc(-c2ccc(F)cc2)no1	-5	11	54*	0	31
Cc1ccc2c(COC(=O)C3=COCCO3)cc(=O)oc2c1	-4	·	81*	·	30
CSc1nnc(-c2ccccc2)o1	-5	-2	-11	·	-10
COC(=O)C1=C(C(=O)OC)[C@@H]2N(Cc3ccccc3)c3ccccc3[C@@]23C[C@@H](C(=O)OC)N(C(=O)c2ccc(Br)cc2)C3=N1	·	·	54*	·	10
COc1ccc(N=C2C(=Nc3ccc(OC)cc3)N(c3ccccc3)C(=S)N2C(=O)c2ccc(Cl)cc2)cc1	-6	·	66*	·	18
O=C(c1ccccn1)N1C[C@@H]2[C@H](c3ccccc31)[C@@H](CO)N2C(=O)c1ccccn1	·	4	·	0	·
CCOc1ccc(NC(=O)CCN2C(=S)NC(C)(C)CC2C)cc1 (configuration not stated)	-6	12	94*	0	-2
C/C(=N\NC(=O)C(c1ccccc1)c1ccccc1)c1ccccn1	-6	25	57*	0	-24
CSCCOC(=O)C1=C(C)NC(=O)NC1c1ccc2c(c1)OCO2 (configuration not stated)	-3	-3	-6	0	8
OC(c1ccccc1)(c1ccccc1)C1CCN(CCCOc2cccc(C(F)(F)F)c2)CC1	-9	106*	·	0	·
